In general, Kd refers to the concentration at which binding is half-saturated. The low end stands for tighter binding, the high end for weaker binding.

The text below walks through data of PMC3125946 (Biochemistry, 2011).

One data set has as its target T1, MjCobY (Methanocaldococcus jannaschii, UniProt Q58517, G153D).
T1 sequence (Q58517 1-196 G153D): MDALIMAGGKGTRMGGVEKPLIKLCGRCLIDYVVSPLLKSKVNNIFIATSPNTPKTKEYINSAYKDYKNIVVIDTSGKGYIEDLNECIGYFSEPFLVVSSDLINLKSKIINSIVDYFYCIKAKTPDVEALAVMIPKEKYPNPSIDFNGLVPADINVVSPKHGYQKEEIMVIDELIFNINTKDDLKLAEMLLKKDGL
The experiment in a line: isothermal titration calorimetry. It is filed as binding. The gist of the method:
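Recombinant G153D variant purified by heat step (75°C, 15 min), ammonium sulfate, hydrophobic interaction, anion exchange and size-exclusion chromatography; dialysed at 4 °C against Tris-HCl 50 mM pH 8.0, NaCl 50 mM, MgCl2 10 mM, TCEP 4 mM. GTP in spent dialysate; 1 mM stock titrated by 27 injections into 18 µM protein dimers at 27 °C.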

The data set “SEC” deals with the molecule itself. The experiment in a line: SEC. (In general: In gel filtration, larger molecules generally elute earlier.)

In turn, `Nc1nc2c(ncn2[C@@H]2O[C@H](COP(=O)(O)OP(=O)(O)OP(=O)(O)O)[C@@H](O)[C@H]2O)c(=O)[nH]1` [GTP] returned a Kd at MjCobY of 400 ± 40 nM.

B1: MjCobY^G8D (enzyme, Methanocaldococcus jannaschii, UniProt Q58517 1-196, looked up)
chain: MDALIMADGKGTRMGGVEKPLIKLCGRCLIDYVVSPLLKSKVNNIFIATSPNTPKTKEYINSAYKDYKNIVVIDTSGKGYIEDLNECIGYFSEPFLVVSSDLINLKSKIINSIVDYFYCIKAKTPDVEALAVMIPKEKYPNPSIDFNGLVPAGINVVSPKHGYQKEEIMVIDELIFNINTKDDLKLAEMLLKKDGL
B1: in “SEC”, the “percent dimer (Monomer:Dimer Ratio)” value came to 67% and the “percent monomer (Monomer:Dimer Ratio)” value turned out to be 33%.

B2: MjCobY^G153D (enzyme, Methanocaldococcus jannaschii)
chain: MDALIMAGGKGTRMGGVEKPLIKLCGRCLIDYVVSPLLKSKVNNIFIATSPNTPKTKEYINSAYKDYKNIVVIDTSGKGYIEDLNECIGYFSEPFLVVSSDLINLKSKIINSIVDYFYCIKAKTPDVEALAVMIPKEKYPNPSIDFNGLVPADINVVSPKHGYQKEEIMVIDELIFNINTKDDLKLAEMLLKKDGL
With B2, in the data set “SEC”, the “percent dimer (Monomer:Dimer Ratio)” value worked out at 46% and the “percent monomer (Monomer:Dimer Ratio)” value came out at 54%.

B3: MjCobY D83G (enzyme, Methanocaldococcus jannaschii, UniProt Q58517 1-196, looked up)
chain: MDALIMAGGKGTRMGGVEKPLIKLCGRCLIDYVVSPLLKSKVNNIFIATSPNTPKTKEYINSAYKDYKNIVVIDTSGKGYIEGLNECIGYFSEPFLVVSSDLINLKSKIINSIVDYFYCIKAKTPDVEALAVMIPKEKYPNPSIDFNGLVPAGINVVSPKHGYQKEEIMVIDELIFNINTKDDLKLAEMLLKKDGL
As to B3, in the data set “SEC”, the “percent dimer (Monomer:Dimer Ratio)” value was 18% and the “percent monomer (Monomer:Dimer Ratio)” value worked out at 82%.

B4: MjCobY P94A (enzyme, Methanocaldococcus jannaschii, UniProt Q58517 1-196, looked up)
chain: MDALIMAGGKGTRMGGVEKPLIKLCGRCLIDYVVSPLLKSKVNNIFIATSPNTPKTKEYINSAYKDYKNIVVIDTSGKGYIEDLNECIGYFSEAFLVVSSDLINLKSKIINSIVDYFYCIKAKTPDVEALAVMIPKEKYPNPSIDFNGLVPAGINVVSPKHGYQKEEIMVIDELIFNINTKDDLKLAEMLLKKDGL
Turning to B4, in “SEC”, the “percent dimer (Monomer:Dimer Ratio)” value amounted to 48% and the “percent monomer (Monomer:Dimer Ratio)” value was found to be 52%.

B5: MjCobY K19A (enzyme, Methanocaldococcus jannaschii, UniProt Q58517 1-196, looked up)
chain: MDALIMAGGKGTRMGGVEAPLIKLCGRCLIDYVVSPLLKSKVNNIFIATSPNTPKTKEYINSAYKDYKNIVVIDTSGKGYIEDLNECIGYFSEPFLVVSSDLINLKSKIINSIVDYFYCIKAKTPDVEALAVMIPKEKYPNPSIDFNGLVPAGINVVSPKHGYQKEEIMVIDELIFNINTKDDLKLAEMLLKKDGL
Consider B5, for which, in “SEC”, the “percent dimer (Monomer:Dimer Ratio)” value was 64% and the “percent monomer (Monomer:Dimer Ratio)” value came out at 36%.

B6: MjCobY P20A (enzyme, Methanocaldococcus jannaschii, UniProt Q58517 1-196, looked up)
chain: MDALIMAGGKGTRMGGVEKALIKLCGRCLIDYVVSPLLKSKVNNIFIATSPNTPKTKEYINSAYKDYKNIVVIDTSGKGYIEDLNECIGYFSEPFLVVSSDLINLKSKIINSIVDYFYCIKAKTPDVEALAVMIPKEKYPNPSIDFNGLVPAGINVVSPKHGYQKEEIMVIDELIFNINTKDDLKLAEMLLKKDGL
On to B6, for which, in the data set “SEC”, the “percent dimer (Monomer:Dimer Ratio)” value worked out at 37% and the “percent monomer (Monomer:Dimer Ratio)” value turned out to be 63%.

B7: MjCobY R13A (enzyme, Methanocaldococcus jannaschii, UniProt Q58517 1-196, looked up)
chain: MDALIMAGGKGTAMGGVEKPLIKLCGRCLIDYVVSPLLKSKVNNIFIATSPNTPKTKEYINSAYKDYKNIVVIDTSGKGYIEDLNECIGYFSEPFLVVSSDLINLKSKIINSIVDYFYCIKAKTPDVEALAVMIPKEKYPNPSIDFNGLVPAGINVVSPKHGYQKEEIMVIDELIFNINTKDDLKLAEMLLKKDGL
As to B7, in “SEC”, the “percent dimer (Monomer:Dimer Ratio)” value was 86% and the “percent monomer (Monomer:Dimer Ratio)” value came to 14%.

B8: MjCobY T53S (enzyme, Methanocaldococcus jannaschii, UniProt Q58517 1-196, looked up)
chain: MDALIMAGGKGTRMGGVEKPLIKLCGRCLIDYVVSPLLKSKVNNIFIATSPNSPKTKEYINSAYKDYKNIVVIDTSGKGYIEDLNECIGYFSEPFLVVSSDLINLKSKIINSIVDYFYCIKAKTPDVEALAVMIPKEKYPNPSIDFNGLVPAGINVVSPKHGYQKEEIMVIDELIFNINTKDDLKLAEMLLKKDGL
With B8, in “SEC”, the “percent dimer (Monomer:Dimer Ratio)” value stood at 24% and the “percent monomer (Monomer:Dimer Ratio)” value was 76%.

B9: MjCobY P54A (enzyme, Methanocaldococcus jannaschii, UniProt Q58517 1-196, looked up)
chain: MDALIMAGGKGTRMGGVEKPLIKLCGRCLIDYVVSPLLKSKVNNIFIATSPNTAKTKEYINSAYKDYKNIVVIDTSGKGYIEDLNECIGYFSEPFLVVSSDLINLKSKIINSIVDYFYCIKAKTPDVEALAVMIPKEKYPNPSIDFNGLVPAGINVVSPKHGYQKEEIMVIDELIFNINTKDDLKLAEMLLKKDGL
For the molecule B9, in “SEC”, the “percent dimer (Monomer:Dimer Ratio)” value turned out to be 50% and the “percent monomer (Monomer:Dimer Ratio)” value came out at 50%.

B10: MjCobY Y80F (enzyme, Methanocaldococcus jannaschii, UniProt Q58517 1-196, looked up)
chain: MDALIMAGGKGTRMGGVEKPLIKLCGRCLIDYVVSPLLKSKVNNIFIATSPNTPKTKEYINSAYKDYKNIVVIDTSGKGFIEDLNECIGYFSEPFLVVSSDLINLKSKIINSIVDYFYCIKAKTPDVEALAVMIPKEKYPNPSIDFNGLVPAGINVVSPKHGYQKEEIMVIDELIFNINTKDDLKLAEMLLKKDGL
Take B10: in the data set “SEC”, the “percent dimer (Monomer:Dimer Ratio)” value worked out at 26% and the “percent monomer (Monomer:Dimer Ratio)” value is 74%.

B11: MjCobY E18D (enzyme, Methanocaldococcus jannaschii, UniProt Q58517 1-196, looked up)
chain: MDALIMAGGKGTRMGGVDKPLIKLCGRCLIDYVVSPLLKSKVNNIFIATSPNTPKTKEYINSAYKDYKNIVVIDTSGKGYIEDLNECIGYFSEPFLVVSSDLINLKSKIINSIVDYFYCIKAKTPDVEALAVMIPKEKYPNPSIDFNGLVPAGINVVSPKHGYQKEEIMVIDELIFNINTKDDLKLAEMLLKKDGL
Regarding B11, in “SEC”, the “percent dimer (Monomer:Dimer Ratio)” value came to 60% and the “percent monomer (Monomer:Dimer Ratio)” value was 40%.

B12: MjCobY D101G (enzyme, Methanocaldococcus jannaschii, UniProt Q58517 1-196, looked up)
chain: MDALIMAGGKGTRMGGVEKPLIKLCGRCLIDYVVSPLLKSKVNNIFIATSPNTPKTKEYINSAYKDYKNIVVIDTSGKGYIEDLNECIGYFSEPFLVVSSGLINLKSKIINSIVDYFYCIKAKTPDVEALAVMIPKEKYPNPSIDFNGLVPAGINVVSPKHGYQKEEIMVIDELIFNINTKDDLKLAEMLLKKDGL
B12: in “SEC”, the “percent dimer (Monomer:Dimer Ratio)” value came to 66% and the “percent monomer (Monomer:Dimer Ratio)” value is 34%.
